Source: ChEMBL document CHEMBL2321868, “The discovery of novel potent trans-3,4-disubstituted pyrrolidine inhibitors of the human aspartic protease renin from in silico three-dimensional (3D) pharmacophore searches” (J Med Chem, 2013)

Key:
[1] = Oral bioavailability in jugular vein cannulated Sprague-Dawley rat at 6 mg/kg by HPLC-MS analysis; format: ADME, organism-based; conditions: in vivo
In short: (§1)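 Cannulated, fed Sprague–Dawley rats were given 2 mg/kg intravenously and 6 mg/kg orally. Oral bioavailability came from the two routes. t1/2, plasma clearance and Vdss were estimated. Oral Cmax and AUC were taken over 0–24 h.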

Rattus norvegicus [2] = test: Antihypertensive activity in po dosed double transgenic rat overexpressing human renin and human angiotensinogen assessed as reduction in mean arterial pressure; format: functional, organism-based; conditions: Artery
In short: (§2)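 Double-transgenic rats overexpressing human renin and human angiotensinogen, with telemetry. Each received a single oral dose of 6 or 30 mg/kg. The read-out was mean arterial pressure, reported as the peak change from dosing.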

[3] = target: 5-hydroxytryptamine receptor 2A (Homo sapiens, UniProt P28223); test: Inhibition of 5-HT2A (unknown origin)
Chain of 5-hydroxytryptamine receptor 2A (P28223 whole entry): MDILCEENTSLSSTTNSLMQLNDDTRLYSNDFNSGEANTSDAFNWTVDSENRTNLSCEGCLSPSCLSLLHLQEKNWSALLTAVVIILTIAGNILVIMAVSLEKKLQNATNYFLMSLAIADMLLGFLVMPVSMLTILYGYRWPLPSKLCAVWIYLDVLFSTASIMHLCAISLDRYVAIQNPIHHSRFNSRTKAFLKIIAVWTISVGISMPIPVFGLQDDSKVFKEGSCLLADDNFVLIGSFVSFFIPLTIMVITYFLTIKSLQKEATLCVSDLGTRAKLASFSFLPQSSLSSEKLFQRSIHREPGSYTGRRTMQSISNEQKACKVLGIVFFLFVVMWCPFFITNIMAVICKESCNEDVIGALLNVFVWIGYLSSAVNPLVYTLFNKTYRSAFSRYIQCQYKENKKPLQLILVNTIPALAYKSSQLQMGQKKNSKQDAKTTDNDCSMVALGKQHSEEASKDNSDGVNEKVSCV

[4] = Cmax in jugular vein cannulated Sprague-Dawley rat at 6 mg/kg, po by HPLC-MS analysis; format: ADME, organism-based; set-up: dose 6 mg/kg, route oral; conditions: in vivo; in short: as §1
[5] = Volume of distribution at steady state in jugular vein cannulated Sprague-Dawley rat at 2 mg/kg, iv by HPLC-MS analysis; format: ADME, organism-based; set-up: dose 2 mg/kg, route intravenous; conditions: in vivo, read-out: Vdss; in short: as §1
[6] = Plasma clearance in Sprague-Dawley rat at 2 mg/kg, iv by HPLC-MS analysis; format: ADME, organism-based; set-up: dose 2 mg/kg, route intravenous; in short: as §1
Gastricsin = target: T1, Gastricsin (Homo sapiens, UniProt P20142); test: Inhibition of human recombinant pepsin C expressed in Escherichia coli using Dabcyl-E-R-Nle-F-L-S-F-P-EDANS as substrate incubated for 1 hr prior to substrate addition measured after 1 hr by FRET-based enzymatic assay
T1 sequence (P20142 whole entry): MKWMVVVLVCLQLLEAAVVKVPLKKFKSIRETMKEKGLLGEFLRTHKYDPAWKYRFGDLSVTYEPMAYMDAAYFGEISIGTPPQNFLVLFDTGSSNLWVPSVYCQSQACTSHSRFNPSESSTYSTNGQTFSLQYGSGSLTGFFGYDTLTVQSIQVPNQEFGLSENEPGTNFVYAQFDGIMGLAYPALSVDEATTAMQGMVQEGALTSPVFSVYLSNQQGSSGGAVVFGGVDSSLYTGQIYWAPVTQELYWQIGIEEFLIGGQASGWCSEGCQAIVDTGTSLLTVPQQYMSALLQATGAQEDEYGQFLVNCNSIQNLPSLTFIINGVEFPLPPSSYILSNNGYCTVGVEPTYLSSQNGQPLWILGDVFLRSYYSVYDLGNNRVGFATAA

[7] = Inhibition of human recombinant pepsin A expressed in Escherichia coli using Dabcyl-E-R-Nle-F-L-S-F-P-EDANS as substrate incubated for 1 hr prior to substrate addition measured after 1 hr by FRET-based enzymatic assay
Rattus norvegicus [8] = test: Antihypertensive activity in double transgenic rat overexpressing human renin and human angiotensinogen assessed as reduction in mean arterial pressure at 6 mg/kg, po; format: functional, Artery; in short: as §2
Cathepsin E = target: T2, Cathepsin E (Homo sapiens, UniProt P14091); test: Inhibition of human recombinant cathepsin-E expressed in Escherichia coli using Ac- E-D(EDANS)-KPILFFRLG-K(Dabcyl)-E-Amid as substrate incubated for 1 hr prior to substrate addition measured after 1 hr by FRET-based enzymatic assay
T2 sequence (P14091 whole entry): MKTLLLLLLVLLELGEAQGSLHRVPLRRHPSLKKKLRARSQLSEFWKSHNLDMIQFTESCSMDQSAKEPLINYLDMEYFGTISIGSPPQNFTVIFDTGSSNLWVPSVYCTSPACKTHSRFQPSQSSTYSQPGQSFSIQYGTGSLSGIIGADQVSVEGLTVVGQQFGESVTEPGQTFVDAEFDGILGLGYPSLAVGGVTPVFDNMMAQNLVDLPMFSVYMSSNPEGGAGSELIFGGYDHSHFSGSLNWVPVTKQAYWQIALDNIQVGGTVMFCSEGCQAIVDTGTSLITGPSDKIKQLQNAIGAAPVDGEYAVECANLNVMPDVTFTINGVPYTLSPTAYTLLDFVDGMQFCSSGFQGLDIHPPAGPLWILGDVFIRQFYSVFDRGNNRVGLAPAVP

For `COCCCOc1cc(C(=O)N(C[C@@H]2CNC[C@H]2Cc2ccccc2)C(C)C)ccc1OC.Cl`, the bioavailability [1] was 53%, the Activity (Rattus norvegicus [2]) was “Dose-dependent effect” and the IC50 [3] was over 1 µM. The Cmax [4] was 1310 nM, the Vd [5] was 2.8 L/kg and the clearance [6] was 25 mL/min/kg. It also gave an IC50 (Gastricsin) of over 30 µM, an IC50 [7] of over 30 µM and an Activity (Rattus norvegicus [8]) of 15 mmHg. It also gave an IC50 (Cathepsin E) of over 30 µM.
